One may read the IC50 as the point on the concentration scale where inhibition reaches its midpoint. Read a low IC50 as inhibition by little substance. The term inhibition denotes how much of the control response was suppressed. Broadly, the Ki is the equilibrium dissociation constant of an inhibitor or competing ligand from its target. Read a low Ki as tighter binding.

Activity calls are given as the source filed them. The rule behind the calls is not given here.

From ChEMBL document CHEMBL3259780, “3-Substituted-N-(4-hydroxynaphthalen-1-yl)arylsulfonamides as a novel class of selective Mcl-1 inhibitors: structure-based design, synthesis, SAR, and biological evaluation” (J Med Chem, 2014) come the findings set out here.

One test has as its target Bcl-2-like protein 1 (Homo sapiens, UniProt Q07817). Kind of test: Displacement of Flu-BID/FAM-BID from His-tagged BCLX-L (1 to 209) (unknown origin) expressed in Escherichia coli BL21(DE3) after 3 hrs by fluorescence polarization assay. A general note: Fluorescence polarisation rises when a labelled molecule tumbles more slowly, as on binding a larger partner.
For test [1], the target named is T1, Induced myeloid leukemia cell differentiation protein Mcl-1 (Homo sapiens, UniProt Q07820). As to the kind of experiment: Inhibition of FITC-labeled MCL1 (unknown origin) after 5 mins by fluorescence polarization assay.
T1 sequence (Q07820 whole entry): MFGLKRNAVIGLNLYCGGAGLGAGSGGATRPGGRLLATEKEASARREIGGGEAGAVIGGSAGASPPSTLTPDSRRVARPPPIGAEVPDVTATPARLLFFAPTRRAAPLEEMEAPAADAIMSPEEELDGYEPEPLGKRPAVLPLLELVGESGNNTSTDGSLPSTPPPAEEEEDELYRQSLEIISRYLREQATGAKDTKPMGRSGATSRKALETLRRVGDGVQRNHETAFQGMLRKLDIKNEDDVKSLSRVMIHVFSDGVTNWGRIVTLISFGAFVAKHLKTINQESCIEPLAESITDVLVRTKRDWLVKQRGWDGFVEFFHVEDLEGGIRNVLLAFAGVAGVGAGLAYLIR
In test [2] the target is T1, Induced myeloid leukemia cell differentiation protein Mcl-1. Kind of test: Inhibition of MCL1 (unknown origin) overexpressed in E-mu-myc transgenic mouse lymphoma cells assessed as induction of cell death at 0.1 to 10 uM after 15 to 18 hrs by flow cytometric analysis. Format: cell-based. In short, it runs like this:
(§1)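 Eμ-myc transgenic mouse lymphoma cells retrovirally transduced to overexpress Mcl-1 or Bcl-2, seeded at 0.5 × 10^6 cells/well. Cells were treated at varying concentrations for 15–18 h and stained with violet LIVE/DEAD fixable dead-cell dye. Percent stained (dead) cells was measured by flow cytometry. Means ± SEM from 3–7 independent experiments.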

Test [3] deals with T2, Apoptosis regulator Bcl-2 (Homo sapiens, UniProt P10415). As to conditions: lymphoma, 0.1 to 10 uM.
T2 sequence (P10415 whole entry): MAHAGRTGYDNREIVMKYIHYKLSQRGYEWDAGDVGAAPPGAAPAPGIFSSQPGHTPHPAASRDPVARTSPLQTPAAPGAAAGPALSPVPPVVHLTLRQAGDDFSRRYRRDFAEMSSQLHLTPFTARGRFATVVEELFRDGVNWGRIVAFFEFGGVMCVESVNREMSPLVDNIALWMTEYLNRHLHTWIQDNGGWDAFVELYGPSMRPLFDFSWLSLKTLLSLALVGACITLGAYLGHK
Test [4] has as its target Induced myeloid leukemia cell differentiation protein Mcl-1 homolog (Mus musculus) (UniProt P97287). As to the kind of experiment: Inhibition of MCL1 in wild-type MEF assessed as induction of BAX/BAK-dependent cell death after 15 hrs by propidium iodide staining-based flow cytometric analysis. In short, it runs like this:
(§2)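 Wild-type and Bax/Bak double-knockout MEFs were grown in DMEM with 10% FBS, seeded at 0.5 × 10^6 cells/well and allowed to adhere. Cells were exposed to increasing concentrations for 15 h, harvested, washed in PBS and stained with 0.025 mg/mL propidium iodide. PI-positive percentage was measured by flow cytometry. Mean ± SEM, with unpaired t test.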
For orientation: In flow cytometry, cells or beads pass a laser one at a time.

Test [5] relates to HL-60. As to the kind of experiment: Induction of apoptosis in human HL60 cells after 20 hrs by annexin V-FITC and propidium iodide staining-based flow cytometric analysis. Format: functional, cell-based. In short, it runs like this:
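HL-60 cells at 0.5 × 10^6 cells/well were exposed to compounds at several concentrations for 20 h, then washed in PBS and stained with annexin-V FITC plus PI. Flow cytometry was run within 1 h. Annexin+/PI− counts as early apoptosis and double positive as late. Some runs included a 1 h pretreatment with 100 μM Z-VAD-FMK.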

A further test deals with K562. Kind of test: Cytotoxicity against human K562 cells assessed as intracellular ATP level after 3 days by CellTiterGlo assay. The class given is functional, cell-based. The method, boiled down: (§3)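 Cells in RPMI 1640 with 10% FBS, plated at 0.5 × 10^6 cells/well and exposed to a range of compound concentrations for 3 days. Viability is read as intracellular ATP by CellTiter-Glo luminescence. Growth is expressed as percent of DMSO-treated cells, and IC50 is obtained by nonlinear regression.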

Test [6] has as its system HL-60. As to the kind of experiment: Induction of apoptosis in human HL60 cells assessed as caspase-3 activation at 2.5 uM […] by DEVD-AFC-based fluorometric assay. The class given is functional, cell-based.
The target in test [7] is T2, Apoptosis regulator Bcl-2. Kind of test: Inhibition of BCL2 (unknown origin) overexpressed in E-mu-myc transgenic mouse lymphoma cells assessed as induction of cell death after 15 to 18 hrs by flow cytometric analysis. The class given is cell-based. In short, it runs like this: as §1
For test [8], the system named is HL-60. Kind of test: Cytotoxicity against human HL60 cells assessed as intracellular ATP level after 3 days by CellTiterGlo assay. The class given is functional, cell-based. In short, it runs like this: as §3
On the technique in general: In ATP-based viability assays light output follows the ATP content of the culture.

For test [9], the target named is T2, Apoptosis regulator Bcl-2. As to the kind of experiment: Displacement of Flu-BID/FAM-BID from His-tagged BCL2 (1 to 202) (unknown origin) expressed in Escherichia coli BL21(DE3) after 3 hrs by fluorescence polarization assay.
Test [10] has as its system HL-60. As to the kind of experiment: Induction of apoptosis in human HL60 cells assessed as caspase-3 activation after 20 hrs by DEVD-AFC-based fluorometric assay. Format: functional, cell-based. In short, it runs like this:
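HL-60 cells were seeded at 0.5 × 10^6 cells/well and exposed to graded compound concentrations for 20 h. Caspase-3 activity was measured by fluorometric kit assay with DEVD-AFC substrate. Results are expressed as fold change over DMSO-treated cells.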

The target in test [11] is Induced myeloid leukemia cell differentiation protein Mcl-1 homolog (Mus musculus) (UniProt P97287). As to the kind of experiment: Inhibition of MCL1 in wild-type MEF assessed as induction of BAX/BAK-dependent cell death at 16 uM after 15 hrs by propidium iodide staining-based flow cytometric analysis relative to control. The method, boiled down: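 Wild-type and Bax/Bak double-knockout MEFs grown in DMEM with 10% FBS, seeded at 0.5 × 10^6 cells/well and left to adhere. Exposed 15 h to compound, harvested, PBS-washed, stained with 0.025 mg/mL propidium iodide. PI-positive percentage by flow cytometry; significance by unpaired t test.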
Chain of Induced myeloid leukemia cell differentiation protein Mcl-1 homolog (Mus musculus) (P97287 whole entry): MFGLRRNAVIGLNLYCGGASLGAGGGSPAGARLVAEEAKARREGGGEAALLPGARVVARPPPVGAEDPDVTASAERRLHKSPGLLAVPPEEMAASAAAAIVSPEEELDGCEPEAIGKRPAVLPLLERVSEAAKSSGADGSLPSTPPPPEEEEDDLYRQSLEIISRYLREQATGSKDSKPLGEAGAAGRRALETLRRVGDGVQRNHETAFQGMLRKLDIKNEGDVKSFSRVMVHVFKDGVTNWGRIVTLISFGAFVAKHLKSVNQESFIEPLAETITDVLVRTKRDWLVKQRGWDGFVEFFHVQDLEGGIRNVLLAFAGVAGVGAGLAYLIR

Another test has as its system MV4-11. As to the kind of experiment: Cytotoxicity against human MV4-11 cells assessed as intracellular ATP level after 3 days by CellTiterGlo assay. The class given is functional, cell-based. In short, it runs like this: as §3
Test [12] deals with Induced myeloid leukemia cell differentiation protein Mcl-1 homolog (Mus musculus) (UniProt P97287). As to the kind of experiment: Inhibition of MCL1 in BAX/BAK double knock out MEF assessed as induction of cell death at 16 uM after 15 hrs by propidium iodide staining-based flow cytometric analysis relative to control. In short, it runs like this: as §2

Chain of Bcl-2-like protein 1 (Q07817 whole entry): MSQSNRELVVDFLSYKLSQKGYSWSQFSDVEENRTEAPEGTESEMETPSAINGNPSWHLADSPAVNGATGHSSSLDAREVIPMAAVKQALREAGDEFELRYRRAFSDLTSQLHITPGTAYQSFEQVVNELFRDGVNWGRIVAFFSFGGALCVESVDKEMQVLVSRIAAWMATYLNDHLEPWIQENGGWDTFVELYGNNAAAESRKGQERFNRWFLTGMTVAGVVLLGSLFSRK

On to `Cc1cs/c(=N\C2CCCCC2)n1/N=C/c1ccc(O)c(O)c1O`, for which the IC50 on Bcl-2-like protein 1 was over 50 µM; in test [1] it was 4.72 µM.
With `CC1(C)CCC(c2ccc(Cl)cc2)=C(CN2CCN(c3ccc(C(=O)NS(=O)(=O)c4ccc(N[C@H](CCN5CCOCC5)CSc5ccccc5)c(S(=O)(=O)C(F)(F)F)c4)cc3)CC2)C1`, in test [2], the inhibition result was “inactive”. For the same molecule, the inhibition result in [3] is “Active”.
In the case of `O=C(O)CSc1cc(NS(=O)(=O)c2ccc(Oc3ccccc3)cc2)c2ccccc2c1O`, the inhibition result is “Dose-dependent effect” in test [4], 61% in test [11] and 23% in test [12]. Moreover, the Activity result in the test with HL-60 [5], in the test with K562, in the test with HL-60 [8], with HL-60 [10] and in the test with MV4-11 was “Dose-dependent effect” each time. The result in the test on HL-60 [6] was Active. For the same molecule, the inhibition result in [7] was “inactive”. Besides, the figures for the Ki (in [9]; at Bcl-2-like protein 1) were 7.56 µM and 10.6 µM, respectively.
